pEC50, pIC50: −log10 of the molar value.
How the values were obtained:
[1] = Inhibition of Trypanosoma brucei NMT using [3H]-myristoyl-coA/biotinylated CAP5.5 as substrate after 50 mins by scintillation proximity assay
Summary of the method: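 TbNMT scintillation proximity assay at 22–23 °C, with test compound dilutions added in DMSO. Reaction: 30 mM Tris pH 7.4, 0.5 mM EDTA, 0.5 mM EGTA, 1.25 mM DTT, 0.1% Triton X-100, 0.125 μM [3H]myristoyl-coA, 0.5 μM biotinylated CAP5.5 peptide, 5 nM enzyme. Enzyme added first, then substrate mix to start; stopped after 50 min with phosphoric acid pH 4.0/MgCl2/SPA beads; scintillation counting.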

[2] = Intrinsic clearance in CD1 mouse liver microsomes at 1 uM measured up to 30 mins by UPLC-MS/MS method; format: ADME, microsome; conditions: 0.5 h
[3] = test system: Trypanosoma brucei brucei; experiment: Antitrypanosomal activity against bloodstream form of Trypanosoma brucei brucei s427 after 69 hrs by resazurin-based […] analysis; format: functional, organism-based; conditions: s427, 69 h
Summary of the method: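 Bloodstream T. b. brucei s427 was grown in modified HMI9 (56 μM 1-thioglycerol in place of 2-mercaptoethanol) and counted by hemocytometer. Cells (10^4/ml) were added to compound in DMSO and incubated 69 h at 37 °C, 5% CO2. Resazurin (50 μM final) was then added for 4 h more. Fluorescence read at ex 528/em 590 nm.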

[4] = test system: human NMT1 versus Trypanosoma brucei NMT; experiment: Selectivity ratio of IC50 for human NMT1 to IC50 for Trypanosoma brucei NMT; format: toxicity; conditions: read-out: Ratio IC50
Summary of the method: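 Both enzymes assayed by SPA in the same buffer: 0.125 μM [3H]myristoyl-coA, 0.5 μM biotinylated CAP5.5 peptide, 5 nM NMT, 22–23 °C. Reactions stopped at 15 min for HsNMT1 and 50 min for TbNMT. The ratio is HsNMT IC50 divided by TbNMT IC50.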

[5] = molecular target: T1, Glycylpeptide N-tetradecanoyltransferase 1 (Homo sapiens, UniProt P30419); experiment: Inhibition of human NMT1 using [3H]-myristoyl-coA/biotinylated CAP5.5 as substrate after 15 mins by scintillation proximity assay
T1 sequence (P30419 whole entry): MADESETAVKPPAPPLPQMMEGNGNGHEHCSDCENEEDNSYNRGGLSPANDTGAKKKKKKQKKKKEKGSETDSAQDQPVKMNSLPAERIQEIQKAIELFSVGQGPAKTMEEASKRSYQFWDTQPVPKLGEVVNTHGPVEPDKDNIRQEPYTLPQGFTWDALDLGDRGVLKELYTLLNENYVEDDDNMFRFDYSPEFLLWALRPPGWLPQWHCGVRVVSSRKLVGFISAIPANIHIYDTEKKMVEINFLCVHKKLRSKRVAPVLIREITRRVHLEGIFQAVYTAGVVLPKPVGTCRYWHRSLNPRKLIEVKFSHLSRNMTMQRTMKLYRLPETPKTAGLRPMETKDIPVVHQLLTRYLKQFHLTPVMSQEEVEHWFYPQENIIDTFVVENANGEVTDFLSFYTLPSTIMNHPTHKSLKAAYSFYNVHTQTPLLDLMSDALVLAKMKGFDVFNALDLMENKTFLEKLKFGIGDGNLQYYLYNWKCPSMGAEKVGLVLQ

[6] = molecular target: Voltage-gated inwardly rectifying potassium channel KCNH2 (Homo sapiens, UniProt Q12809); experiment: Inhibition of human ERG by patch clamp assay
human NMT = experiment: Therapeutic index, ratio of IC50 for human NMT to EC50 for bloodstream form of Trypanosoma brucei brucei s427; format: toxicity; conditions: read-out: Ratio IC50/EC50

Sequence of Voltage-gated inwardly rectifying potassium channel KCNH2 (Q12809 whole entry): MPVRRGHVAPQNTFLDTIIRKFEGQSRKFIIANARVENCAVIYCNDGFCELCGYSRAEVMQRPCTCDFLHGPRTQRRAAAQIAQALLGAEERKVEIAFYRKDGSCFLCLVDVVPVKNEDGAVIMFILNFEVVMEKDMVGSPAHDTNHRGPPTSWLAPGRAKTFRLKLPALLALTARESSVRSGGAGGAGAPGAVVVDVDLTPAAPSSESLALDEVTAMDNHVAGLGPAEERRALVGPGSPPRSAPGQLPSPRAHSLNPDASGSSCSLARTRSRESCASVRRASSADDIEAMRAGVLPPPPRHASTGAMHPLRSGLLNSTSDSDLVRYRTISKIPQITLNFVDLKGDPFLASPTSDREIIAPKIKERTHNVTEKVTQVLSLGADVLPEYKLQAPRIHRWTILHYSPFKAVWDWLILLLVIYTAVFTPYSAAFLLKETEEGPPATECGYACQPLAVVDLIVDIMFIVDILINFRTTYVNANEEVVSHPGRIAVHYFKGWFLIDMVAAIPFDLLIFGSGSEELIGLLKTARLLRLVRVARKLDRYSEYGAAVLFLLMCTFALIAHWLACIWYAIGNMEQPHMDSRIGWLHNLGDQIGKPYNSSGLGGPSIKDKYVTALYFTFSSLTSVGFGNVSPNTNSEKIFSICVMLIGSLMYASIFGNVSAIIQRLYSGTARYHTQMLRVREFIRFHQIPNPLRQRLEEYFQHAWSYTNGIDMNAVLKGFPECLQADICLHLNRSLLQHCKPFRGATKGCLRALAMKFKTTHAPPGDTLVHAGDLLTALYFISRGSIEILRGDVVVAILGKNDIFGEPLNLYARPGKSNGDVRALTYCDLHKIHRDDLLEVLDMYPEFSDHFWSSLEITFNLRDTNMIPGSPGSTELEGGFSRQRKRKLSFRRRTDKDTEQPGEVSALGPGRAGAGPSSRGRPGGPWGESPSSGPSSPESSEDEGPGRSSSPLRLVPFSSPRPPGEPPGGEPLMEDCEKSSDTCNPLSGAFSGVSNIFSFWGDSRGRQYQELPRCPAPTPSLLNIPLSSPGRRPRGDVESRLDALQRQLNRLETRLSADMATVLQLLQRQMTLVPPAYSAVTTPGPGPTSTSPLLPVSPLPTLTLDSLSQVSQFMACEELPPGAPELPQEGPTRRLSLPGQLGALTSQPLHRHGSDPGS

SMILES | pIC50 [1] | CLH [2] [mL/min/g] | pEC50 [3] | selectivity ratio [4] | pIC50 [5] | pIC50 [6] | selectivity ratio (human NMT)
CC(C)Cc1ccc2nn(C)cc2c1NS(=O)(=O)c1ccc(CCCCN2CCCN(C)CC2)cc1 | > 8.30 | 4 | 7.46 | – | – | – | –
CC(C)Cc1ccc2nn(C)cc2c1NS(=O)(=O)c1ccc(CCCOC[C@H]2CN(C)CCO2)cc1 | > 8.30 | 22 | 8.05 | – | – | – | –
Cc1ccc2ncccc2c1NS(=O)(=O)c1ccc(Br)cc1 | 4.48 | 3.6 | – | > 3 | < 4.00 | – | –
COc1ccc(S(=O)(=O)Nc2cc(C(=O)O)ccc2N2CCCCCC2)cc1 | < 4.00 | – | – | – | – | – | –
CC(C)Cc1ccc2ncccc2c1NS(=O)(=O)c1ccc(CCCN2CCN(C)CC2)cc1 | 8.15 | 2.3 | 7.08 | – | – | – | –
CC(C)Cc1ccc2ncccc2c1NS(=O)(=O)c1ccc(CCCN2CCCN(C)CC2)cc1 | > 8.30 | 3.7 | 7.74 | – | – | – | –
O=C1OCc2c1ccc(N1CCCC1)c2NS(=O)(=O)c1ccc(Br)cc1 | < 4.00 | – | – | – | – | – | –
CC(C)Cc1ccc2ncccc2c1NS(=O)(=O)c1ccc(CCCCN2CCN3CCC[C@@H]3C2)cc1 | 7.92 | 8.9 | 6.60 | – | – | – | –
CC(C)Cc1ccc2nn(C)cc2c1NS(=O)(=O)c1ccc(CCCO[C@@H]2C[C@H]3CC[C@@H](C2)N3C)cc1 | 8.30 | 1.4 | 7.41 | – | – | 5.48 | –
COC(=O)c1ccc(N2CCCCC2)c(NS(=O)(=O)c2ccc(Br)cc2)c1 | < 4.00 | – | – | – | – | – | –
CC(C)Cc1ccc2nn(C)cc2c1NS(=O)(=O)c1ccc(CCCOC[C@H]2CCCN2C)cc1 | > 8.30 | – | 7.70 | – | – | – | –
CC(C)Cc1ccc2ncccc2c1NS(=O)(=O)c1ccc(CCCCN2C[C@@H](C)N[C@@H](C)C2)cc1 | 7.80 | – | 6.46 | – | – | – | –
Cn1cc2c(NS(=O)(=O)c3ccc(Br)cc3)c(C3CCCCC3)ccc2n1 | 4.77 | – | 4.49 | > 5.9 | < 4.00 | – | > 3.1
CC(C)Cc1ccc2ncccc2c1NS(=O)(=O)c1ccc(CCCCC2CCNCC2)cc1 | > 8.30 | 1.5 | 7.68 | – | – | – | –
Cn1cc2c(NS(=O)(=O)c3ccc(Br)cc3)c(C3CCCC3)ccc2n1 | 4.59 | – | < 4.30 | > 3.8 | < 4.00 | – | –
O=S(=O)(Nc1c(C2CCCC2)ccc2ncccc12)c1ccc(Br)cc1 | 5.49 | > 50 | < 4.30 | – | – | – | –
CC(C)Cc1ccc2ncccc2c1NS(=O)(=O)c1ccc(CCCCN2CCNCC2)cc1 | 8.00 | 1.3 | 6.74 | – | – | – | –
COC(=O)c1ccc(N2CCCC2)c(NS(=O)(=O)c2ccc(Br)cc2)c1 | 6.10 | – | 4.68 | > 100 | < 4.00 | – | > 4.8
COC(=O)c1ccc(N2CCCC2)c(NS(=O)(=O)c2ccc(OC)cc2)c1 | 6.15 | – | 4.82 | > 100 | < 4.00 | – | > 6.7
CC(C)Cc1ccc2ncccc2c1NS(=O)(=O)c1ccc(Br)cc1 | 5.77 | > 50 | < 4.30 | > 59 | < 4.00 | – | –
O=S(=O)(Nc1c(CC2CCCCC2)ccc2ncccc12)c1ccc(Br)cc1 | 5.85 | 33 | 4.64 | > 71 | < 4.00 | – | > 4.3
O=S(=O)(Nc1cccc2ncccc12)c1ccc(Br)cc1 | 4.05 to 4.06 | – | < 4.30 | > 1.1 | < 4.00 | – | –
COC(=O)c1cccc(NS(=O)(=O)c2ccc(Br)cc2)c1 | < 4.00 | – | – | – | – | – | –
Cn1cc2c(NS(=O)(=O)c3ccc(Br)cc3)c(CC3CCCCC3)ccc2n1 | 5.77 | – | < 4.30 | > 59 | < 4.00 | – | –

SMILES | pIC50 [1] | CLH [2] [mL/min/g] | pEC50 [3] | selectivity ratio [4] | pIC50 [5] | pIC50 [6] | selectivity ratio (human NMT)
CC(C)Cc1ccc2ncccc2c1NS(=O)(=O)c1ccc(CCCOC[C@@H]2CN(C)CCO2)cc1 | > 8.30 | – | 7.48 | – | – | – | –
O=S(=O)(Nc1ccc2scnc2c1)c1ccc(Br)cc1 | 4.62 | – | – | – | – | – | –
CC(C)Cc1ccc2nn(C)cc2c1NS(=O)(=O)c1ccc(CCCOC[C@@H]2CN(C)CCO2)cc1 | > 8.30 | 24 | 7.59 | – | – | – | –
CC(C)Cc1ccc2nn(C)cc2c1NS(=O)(=O)c1ccc(CCCN2CCCN(C)CC2)cc1 | 8.30 | – | 7.80 | – | – | – | –
Cn1cc2c(NS(=O)(=O)c3ccc(Br)cc3)cccc2n1 | 4.57 | 6.3 | < 4.30 | > 3.7 | < 4.00 | – | –
CC(C)Cc1ccc2nn(C)cc2c1NS(=O)(=O)c1ccc(Br)cc1 | 5.96 | – | < 4.30 | > 91 | < 4.00 | – | –
O=S(=O)(Nc1c(-c2ccccc2)ccc2ncccc12)c1ccc(Br)cc1 | < 4.00 | – | 4.30 | – | < 4.00 | – | –
CC(C)Cc1ccc2ncccc2c1NS(=O)(=O)c1ccc(CCCCC2CCN(C)CC2)cc1 | > 8.30 | 6.2 | 7.72 | – | – | – | –
CN1CCC(CCCCc2ccc(S(=O)(=O)Nc3c(N4CCCC4)ccc4ncccc34)cc2)CC1 | 7.96 | – | 7.12 | 110 | 5.92 | – | 16
CC(C)Cc1ccc2nn(C)cc2c1NS(=O)(=O)c1ccc(CCCC2CCN(C)CC2)cc1 | > 8.30 | 1.2 | 8.30 | – | – | – | –
CC(C)Cc1ccc2ncccc2c1NS(=O)(=O)c1ccc(CCCC2CCN(C)CC2)cc1 | > 8.30 | 2.6 | 8.05 | – | – | – | –
CC(C)Cc1ccc2ncccc2c1NS(=O)(=O)c1ccc(CCCOC[C@@H]2CNCCO2)cc1 | > 8.30 | – | 7.41 | – | – | – | –
CC(C)Cc1ccc2nn(C)cc2c1NS(=O)(=O)c1ccc(CCCOC[C@@H]2COCCN2C)cc1 | 8.05 | – | 7.12 | – | – | – | –
O=S(=O)(Nc1c(N2CCCC2)ccc2ncccc12)c1ccc(Br)cc1 | 5.12 | 27 | 4.96 | 5.5 | 4.39 | – | 3.7
CC(C)Cc1ccc2ncccc2c1NS(=O)(=O)c1ccc(CCCO[C@@H]2CCCN(C)C2)cc1 | > 8.30 | – | 7.41 | – | – | – | –
O=S(=O)(Nc1c(N2CCCCCC2)ccc2ncccc12)c1ccc(Br)cc1 | 6.16 | > 50 | 4.74 | – | – | – | –
O=S(=O)(Nc1cc(-c2cccnc2)ccc1N1CCCC1)c1ccc(Br)cc1 | 4.41 | – | – | – | – | – | –
Cn1cc2c(NS(=O)(=O)c3ccc(Br)cc3)c(N3CCCC3)ccc2n1 | 4.57 | 33 | 4.62 | > 3.7 | < 4.00 | – | > 4.1
CC(C)Cc1ccc2nn(C)cc2c1NS(=O)(=O)c1ccc(CCCCN2CCN3CCC[C@@H]3C2)cc1 | 7.85 | 3.7 | 6.85 | – | – | – | –
CC(C)Cc1ccc2ncccc2c1NS(=O)(=O)c1ccc(CCCO[C@H]2C[C@H]3CC[C@@H](C2)N3C)cc1 | > 8.30 | 2.3 | 8.05 | – | – | – | –
COC(=O)c1ccc(N2CCCCCC2)c(NS(=O)(=O)c2ccc(OC)cc2)c1 | 6.00 | – | 4.92 | > 100 | < 4.00 | – | 8.3
CCC(CC)c1ccc2ncccc2c1NS(=O)(=O)c1ccc(Br)cc1 | 5.24 | – | < 4.30 | > 17 | < 4.00 | – | –
O=S(=O)(Nc1c(C2CCCCC2)ccc2ncccc12)c1ccc(Br)cc1 | 4.20 | 38 | 4.41 | > 1.6 | < 4.00 | – | > 2.6
O=S(=O)(Nc1c(Cc2ccccc2)ccc2ncccc12)c1ccc(Br)cc1 | 5.21 | 23 | < 4.30 | > 16 | < 4.00 | – | –
